Measured values published in ChEMBL document CHEMBL4765235, “Discovery of N-[Bis(4-methoxyphenyl)methyl]-4-hydroxy-2-(pyridazin-3-yl)pyrimidine-5-carboxamide (MK-8617), an Orally Active Pan-Inhibitor of Hypoxia-Inducible Factor Prolyl Hydroxylase 1-3 (HIF PHD1-3) for the Treatment of Anemia” (J Med Chem, 2016).
Calls of active or inactive are those of the source. No cut-off for these calls is given here.

Tests used:
[1] = target: Prolyl hydroxylase EGLN3 (Homo sapiens, UniProt Q9H6Z9); assay: Inhibition of FLAG-tagged full-length HIF-PHD3 (unknown origin) expressed in baculovirus infected Sf9 cells using 2-oxoglutarate and HIF1alpha biotinyl-DLDLEMLAPYIPMDDDFQL as peptide substrates preincubated for 30 mins followed by substrate addition and measured after 2 hrs by LANCE assay
Prolyl hydroxylase EGLN3, sequence (Q9H6Z9 whole entry): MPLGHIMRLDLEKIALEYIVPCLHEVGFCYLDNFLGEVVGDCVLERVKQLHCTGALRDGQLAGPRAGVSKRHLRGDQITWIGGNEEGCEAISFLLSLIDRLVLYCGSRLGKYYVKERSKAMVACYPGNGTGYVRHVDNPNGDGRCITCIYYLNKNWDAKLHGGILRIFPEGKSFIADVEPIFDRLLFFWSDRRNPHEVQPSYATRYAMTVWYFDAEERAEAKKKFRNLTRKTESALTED

[2] = Metabolic stability in human liver microsomes assessed as metabolic turnover at 10 uM measured after 60 mins in presence of NADPH; type: ADME, Microsome; conditions: read-out: Drug metabolism
[3] = target: T1, Cytochrome P450 2C8 (Homo sapiens, UniProt P10632); assay: Reversible inhibition of CYP2C8 (unknown origin); type: ADME
T1 sequence (P10632 whole entry): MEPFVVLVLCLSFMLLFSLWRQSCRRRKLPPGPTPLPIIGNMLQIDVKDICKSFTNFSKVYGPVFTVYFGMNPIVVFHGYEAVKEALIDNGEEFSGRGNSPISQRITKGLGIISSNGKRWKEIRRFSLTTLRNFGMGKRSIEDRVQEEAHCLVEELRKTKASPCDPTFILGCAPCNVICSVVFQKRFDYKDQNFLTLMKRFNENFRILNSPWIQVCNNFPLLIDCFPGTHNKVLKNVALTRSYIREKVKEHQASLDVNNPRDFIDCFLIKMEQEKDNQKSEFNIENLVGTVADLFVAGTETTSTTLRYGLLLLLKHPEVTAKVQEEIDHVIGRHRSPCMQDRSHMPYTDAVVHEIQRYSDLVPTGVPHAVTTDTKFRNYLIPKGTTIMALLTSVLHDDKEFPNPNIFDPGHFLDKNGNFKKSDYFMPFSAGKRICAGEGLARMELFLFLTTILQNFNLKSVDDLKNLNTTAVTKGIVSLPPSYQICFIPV

[4] = Half life in C57BL/6J mouse at 1 mg/kg, po or 0.5 mg/kg, iv; type: ADME, organism-based; conditions: in vivo
Method in brief: (§1)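 Single-dose PK at 1 mg/kg po and 0.5 mg/kg iv. Mouse clearance is from blood; dog and rhesus clearance is from plasma. Mouse vehicle, both routes: DMSO:PEG400:water (5:40:55, v/v/v). Dog and monkey iv vehicle: PEG200:12%HPCD:water (30:12:58 v/v/v). Dog and monkey po vehicle: Imwitor:Tween (1:1 w/w).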

[5] = Cmax in rhesus monkey at 1 mg/kg, po or 0.5 mg/kg, iv; type: ADME, organism-based, Macaca mulatta; parameters: dose 1 mg/kg; conditions: in vivo; method in brief: as §1
[6] = Oral bioavailability in rat at 2 mg/kg; type: ADME, organism-based; conditions: in vivo
[7] = Oral bioavailability in dog at 1 mg/kg; type: ADME, organism-based, Canis lupus familiaris; conditions: in vivo
Method in brief: (§2)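 Dog and rhesus monkey dosed 1 mg/kg po and 0.5 mg/kg iv. The iv vehicle was PEG200:12%HPCD:water (30:12:58 v/v/v); the po vehicle was Imwitor:Tween (1:1 w/w). Clearance was measured in plasma. Protein binding was measured in 100% serum.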

[8] = Drug recovery in fasted bile-duct cannulated Sprague-Dawley rat urine at 5 mg/kg, po using [3H]-labeled compound measured after 48 hrs; type: ADME, organism-based; conditions: in vivo
[9] = Half life in rhesus monkey at 1 mg/kg, po or 0.5 mg/kg, iv; type: ADME, organism-based, Macaca mulatta; conditions: in vivo; method in brief: as §1
[10] = Plasma clearance in dog at 1 mg/kg, po or 0.5 mg/kg, iv; type: ADME, organism-based, Canis lupus familiaris; method in brief: as §2
[11] = Cmax in Sprague-Dawley rat at 1.5 mg/kg, po administered as single dose measured at 6 hrs; type: ADME, organism-based; parameters: route oral, time 6 hrs, dose 1.5 mg/kg; conditions: in vivo
[12] = Cmax in Sprague-Dawley rat at 15 mg/kg, po administered as single dose measured at 6 hrs; type: ADME, organism-based; parameters: route oral, time 6 hrs, dose 15 mg/kg; conditions: in vivo
[13] = Drug recovery in fasted bile-duct cannulated Sprague-Dawley rat feces assessed as metabolically unchanged parent compound by measuring radioactivity at 5 mg/kg, po using [3H]-labeled compound measured after 48 hrs; type: ADME, organism-based; conditions: in vivo
[14] = Drug metabolism in dog liver microsomes assessed as O-demethylated metabolite formation; type: ADME, Canis lupus familiaris, Microsome
[15] = Cmax in rat at 2 mg/kg, po or 1 mg/kg, iv; type: ADME, organism-based; parameters: dose 2 mg/kg; conditions: in vivo
[16] = Plasma clearance in rat at 2 mg/kg, po or 1 mg/kg, iv; type: ADME, organism-based
[17] = Drug recovery in fasted bile-duct cannulated Sprague-Dawley rat urine assessed as metabolically unchanged parent compound at 5 mg/kg, po using [3H]-labeled compound measured after 48 hrs; type: ADME, organism-based; conditions: in vivo
[18] = Drug metabolism in fasted bile-duct cannulated Sprague-Dawley rat bile assessed as oxidation of parent compound causing metabolite formation at 5 mg/kg, po using [3H]-labeled compound measured after 48 hrs; type: ADME, organism-based; conditions: in vivo
[19] = target: Cytochrome P450 2C9 (Homo sapiens, UniProt P11712); assay: Inhibition of CYP2C9 (unknown origin); type: ADME
Cytochrome P450 2C9, sequence (P11712 whole entry): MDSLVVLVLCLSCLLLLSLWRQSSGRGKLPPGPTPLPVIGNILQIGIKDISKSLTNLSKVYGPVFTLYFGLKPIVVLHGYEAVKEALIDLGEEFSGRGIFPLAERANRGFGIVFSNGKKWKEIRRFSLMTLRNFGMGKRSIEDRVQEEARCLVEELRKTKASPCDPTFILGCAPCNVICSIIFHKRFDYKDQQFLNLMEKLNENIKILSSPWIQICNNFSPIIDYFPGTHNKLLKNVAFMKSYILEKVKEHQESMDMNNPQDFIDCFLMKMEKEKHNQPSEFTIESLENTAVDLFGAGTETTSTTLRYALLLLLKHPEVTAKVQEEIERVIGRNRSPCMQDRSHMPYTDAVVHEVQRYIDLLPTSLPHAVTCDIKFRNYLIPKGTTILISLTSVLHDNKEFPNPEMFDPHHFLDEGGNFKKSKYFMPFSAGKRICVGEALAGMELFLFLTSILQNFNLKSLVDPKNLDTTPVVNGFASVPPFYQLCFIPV

[20] = target: Cytochrome P450 2C19 (Homo sapiens, UniProt P33261); assay: Inhibition of CYP2C19 (unknown origin); type: ADME
Cytochrome P450 2C19, sequence (P33261 whole entry): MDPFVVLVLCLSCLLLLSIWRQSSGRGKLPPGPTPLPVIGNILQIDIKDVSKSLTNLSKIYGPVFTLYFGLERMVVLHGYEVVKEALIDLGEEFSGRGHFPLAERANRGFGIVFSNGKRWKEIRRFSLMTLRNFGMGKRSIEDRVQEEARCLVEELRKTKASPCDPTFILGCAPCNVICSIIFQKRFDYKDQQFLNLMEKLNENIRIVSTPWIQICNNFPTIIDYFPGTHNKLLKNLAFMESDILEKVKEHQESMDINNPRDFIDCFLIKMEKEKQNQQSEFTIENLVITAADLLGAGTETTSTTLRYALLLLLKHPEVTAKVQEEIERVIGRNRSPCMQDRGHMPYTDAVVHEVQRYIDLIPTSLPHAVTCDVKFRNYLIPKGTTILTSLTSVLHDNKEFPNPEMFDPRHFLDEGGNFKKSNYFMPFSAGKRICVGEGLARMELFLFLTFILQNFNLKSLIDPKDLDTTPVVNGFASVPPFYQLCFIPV

[21] = species: Rattus norvegicus; conditions: Sprague-Dawley, dose 15.0 mg/kg
[22] = target: T2, Cytochrome P450 1A2 (Homo sapiens, UniProt P05177); assay: Inhibition of CYP1A2 (unknown origin); type: ADME
T2 sequence (P05177 whole entry): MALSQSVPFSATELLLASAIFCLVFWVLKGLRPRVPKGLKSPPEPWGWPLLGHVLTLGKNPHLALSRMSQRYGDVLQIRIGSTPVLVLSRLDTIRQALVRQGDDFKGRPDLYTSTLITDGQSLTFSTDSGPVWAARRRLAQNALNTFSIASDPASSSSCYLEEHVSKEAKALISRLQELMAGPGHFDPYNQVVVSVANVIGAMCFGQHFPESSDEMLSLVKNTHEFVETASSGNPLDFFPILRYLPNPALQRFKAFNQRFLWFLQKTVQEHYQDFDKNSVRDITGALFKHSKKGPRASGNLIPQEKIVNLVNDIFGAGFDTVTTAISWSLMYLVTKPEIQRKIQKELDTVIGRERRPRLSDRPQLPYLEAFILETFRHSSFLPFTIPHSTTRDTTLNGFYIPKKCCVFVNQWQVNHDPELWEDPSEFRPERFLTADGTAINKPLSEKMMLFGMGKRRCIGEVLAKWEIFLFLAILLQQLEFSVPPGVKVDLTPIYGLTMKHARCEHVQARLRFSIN

[23] = Protein binding in rhesus monkey plasma assessed as unbound fraction at 1 mg/kg, po or 0.5 mg/kg, iv; type: ADME, organism-based, Macaca mulatta; conditions: read-out: PPB
[24] = species: Mus musculus; conditions: C57BL/6, dose 5-15 mg/kg, time 2.0 day
[25] = In vivo inhibition of HIF-PHD2 in iv dosed C57BL/6 mouse assessed as minimum effective dose causing increase in serum erythropoietin levels measured after 4 hrs; type: functional; conditions: C57BL/6, iv, read-out: MED
Method in brief: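 Mouse pharmacodynamic EPO assay (MoPED). Compound dosed iv; serum EPO measured 4 hr after dosing and reported in pg/mL. Minimum effective dose is the lowest dose giving EPO elevation.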

[26] = Volume of distribution at steady state in rhesus monkey at 1 mg/kg, po or 0.5 mg/kg, iv; type: ADME, organism-based, Macaca mulatta; conditions: in vivo, read-out: Vdss; method in brief: as §2
[27] = Blood clearance in C57BL/6J mouse at 1 mg/kg, po or 0.5 mg/kg, iv; type: ADME, organism-based; conditions: whole blood; method in brief: as §1

COc1ccc(C(NC(=O)c2cnc(-c3cccnn3)nc2O)c2ccc(OC)cc2)cc1
IC50 [1]: 14 nM | metabolised at 1 h, 10 µM [2]: 34% | IC50 [3]: 1600 nM | half-life [4]: 11 h | Cmax [5]: 17 µM | bioavailability [6]: 36% | bioavailability [7]: 71% | Drug recovery [8]: 26% | half-life [9]: 10 h | clearance [10]: 0.07 mL/min/kg | Cmax [11]: 6.8 µM | Cmax [12]: 30 µM | Drug recovery [13]: 90% | Drug metabolism [14]: Metabolite_Detected | Cmax [15]: 11 µM | clearance [16]: 0.2 mL/min/kg | Drug recovery [17]: < 10% | Drug metabolism [18]: Metabolite_Detected | IC50 [19]: > 60000 nM | IC50 [20]: > 60000 nM | inhibition [21]: Active | IC50 [22]: > 60000 nM | fraction unbound [23]: 0.005 | inhibition [24]: Active | minimal effective dose [25]: 1.5 mg/kg | Vd [26]: 0.1 L/kg | clearance [27]: 0.13 mL/min/kg
